In ChEMBL document CHEMBL5131497, “Design, Synthesis, and Characterization of TNP-2198, a Dual-Targeted Rifamycin-Nitroimidazole Conjugate with Potent Activity against Microaerophilic and Anaerobic Bacterial Pathogens” (J Med Chem, 2022):
Values after ≈ are worked out from the molar mass of the structure shown. Active and inactive are the calls of the source. No cut-off for these calls is given here.

Columns and labels:
[1] = Volume of distribution at steady state in C57BL/6 mouse at 5 mg/kg, iv; assay type: ADME, organism-based; conditions: in vivo, read-out: Vdss
[2] = test system: Gardnerella vaginalis; assay: Resistance development in Gardnerella vaginalis MMX 5973 assessed as spontaneous resistance frequency using at 4.50 x 10^8 CFU inoculum at 4 ug/ml; assay type: functional; conditions: dose 4 µg/ml
How it was run: (§1)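 Resistant colonies were counted at each drug concentration in two separate tests (test 1, test 2) and averaged. The spontaneous resistance frequency was taken from the mean colony count relative to the inoculum plated. Drug levels tested were 0.5, 1, 2 and 4 µg/mL, and a mutation prevention concentration (MPC) was also reported.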

[3] = test system: Actinomyces naeslundii; assay: Antibacterial activity against Actinomyces naeslundii ATCC 1210; assay type: functional
[4] = test system: Prevotella bivia; assay: Antibacterial activity against metronidazole-resistant Prevotella bivia MMX 3454; assay type: functional
[5] = Drug distribution in Sprague-Dawley rat vaginal secretion measured at 0.5 hrs; assay type: ADME, tissue-based, Vaginal fluid; conditions: female, read-out: Ct
How it was run: (§2)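 Sprague–Dawley rats were dosed with TNP-2198. Concentrations were measured in plasma (ng/mL) and in tissues or contents (ng/g) at 0.5, 2, 6, 12 and 24 h after dosing. Values below the limit of quantification are reported as BLOQ.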

[6] = test system: Helicobacter pylori; assay: Antibacterial activity against rifampicin-resistant Helicobacter pylori CB1614 harboring rpoBL525I/D530N mutant measured after 5 days by agar dilution method; assay type: functional; conditions: CB1614, 120 h, time 5 day
How it was run: (§3)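 Agar dilution per CLSI. Wild-type ATCC 700392 (CB1531) and its derivatives carry defined resistance determinants. Drugs, alone or in 1:1 molar mixtures, were diluted 2-fold from 100× stocks into Mueller–Hinton agar with aged (≥2 weeks) sheep blood (5% v/v). MIC read after 5 days at 35 °C under microaerobic conditions from a campylobacter gas-generating system.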

[7] = test system: Veillonella parvula; assay: Antibacterial activity against Veillonella parvula ATCC 17745 MMX 1272; assay type: functional
[8] = Drug distribution in Sprague-Dawley rat vaginal tissue measured at 12 hrs; assay type: ADME, tissue-based, Vagina; conditions: female, read-out: Ct; how it was run: as §2
[9] = Drug distribution in Sprague-Dawley rat large intestine tissue measured at 2 hrs; assay type: ADME, tissue-based; conditions: read-out: Ct; how it was run: as §2
[10] = test system: Clostridioides difficile; assay: Antibacterial activity against fluoroquinolone-resistant Clostridioides difficile CB1941 harboring gyrAD71Y/T82A mutant measured after 3 days; assay type: functional; conditions: CB1941, 72 h, time 3 day
[11] = Clearance in Beagle dog at 5 mg/kg, iv; assay type: ADME, organism-based, Canis lupus familiaris; conditions: in vivo
How it was run: (§4)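 Plasma PK after single intravenous or oral dosing. Mice C57BL/6 at 5 mg/kg IV or 20 mg/kg PO; Sprague–Dawley rats at 10 mg/kg IV or 50 mg/kg PO; beagle dogs at 5 mg/kg IV or 25 mg/kg PO. AUC reported in ng·h/mL. Clearance from the IV arms in mL/min·kg.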

[12] = Drug distribution in Sprague-Dawley rat plasma measured at 0.5 hrs; assay type: ADME, cell-free; how it was run: as §2
[13] = Half life in Sprague-Dawley rat at 10 mg/kg, iv; assay type: ADME, organism-based; conditions: in vivo
[14] = Drug distribution in Sprague-Dawley rat plasma measured at 24 hrs; assay type: ADME, cell-free; conditions: BLD = below limit of detection; how it was run: as §2
[15] = Drug distribution in Sprague-Dawley rat gums measured at 6 hrs; assay type: ADME, tissue-based, Gingiva; conditions: read-out: Ct; how it was run: as §2
[16] = Oral bioavailability in C57BL/6 mouse at 20 mg/kg; assay type: ADME, organism-based; conditions: in vivo
[17] = Drug distribution in Sprague-Dawley rat stomach tissue measured at 2 hrs; assay type: ADME, tissue-based; conditions: read-out: Ct; how it was run: as §2
[18] = test system: Gardnerella vaginalis; assay: Resistance development in Gardnerella vaginalis MMX 5973 assessed as spontaneous resistance frequency using at 4.50 x 10^8 CFU inoculum at 1 ug/ml; assay type: functional; conditions: dose 1 µg/ml; how it was run: as §1
[19] = test system: Gardnerella vaginalis; assay: Antibacterial activity against Gardnerella vaginalis clinical isolate USA; assay type: functional
[20] = test system: Helicobacter pylori; assay: Antibacterial activity against Helicobacter pylori clinical isolate China; assay type: functional
[21] = AUC in Sprague-Dawley rat at 50 mg/kg, po; assay type: ADME, organism-based; design: dose 50 mg/kg, route po; conditions: in vivo; how it was run: as §4
[22] = Oral bioavailability in Beagle dog at 25 mg/kg; assay type: ADME, organism-based, Canis lupus familiaris; conditions: in vivo
[23] = test system: Helicobacter pylori; assay: Bactericidal activity against Helicobacter pylori ATCC 700824 assessed as reduction in CFU at 4 to 16 times MIC by time kill assay; assay type: functional, organism-based
[24] = test system: Gardnerella vaginalis; assay: Resistance development in Gardnerella vaginalis MMX 5973 assessed as spontaneous resistance frequency using at 4.50 x 10^8 CFU inoculum at 0.5 ug/ml; assay type: functional; conditions: dose 0.5 µg/ml; how it was run: as §1
[25] = test system: Clostridioides difficile; assay: Resistance development in Clostridioides difficile MMX 4381 assessed as spontaneous resistance frequency using at 1.23 x 10^9 CFU inoculum at 4 ug/ml; assay type: functional; conditions: dose 4 µg/ml
[26] = Half life in C57BL/6 mouse at 20 mg/kg, po; assay type: ADME, organism-based; conditions: in vivo
How it was run: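 Single-dose PK of TNP-2198 was run in C57BL/6 mice (IV 5 mg/kg; PO 20 mg/kg) and beagle dogs (IV 5 mg/kg; PO 25 mg/kg). Terminal half-life (h) was derived from plasma profiles, together with Tmax, Vdss, CL, AUC and oral bioavailability.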

[27] = Half life in Sprague-Dawley rat at 50 mg/kg, po; assay type: ADME, organism-based; conditions: in vivo
[28] = test system: Helicobacter pylori; assay: Antibacterial activity against Helicobacter pylori infected in C57/BL6 mouse assessed as bacterial load in stomach at 5 mg/kg administered twice daily via oral gavage starting from 7 days post inoculation and administered for 7 days (reference value: 5.25 log10CFU); assay type: functional; conditions: time 7 day
[29] = test system: Clostridioides difficile; assay: Antibacterial activity against Clostridioides difficile CB1921 ATCC BAA1382 measured after 3 days; assay type: functional; conditions: CB1921 ATCC BAA1382, 72 h, time 3 day
[30] = test system: Clostridioides difficile; assay: Antibacterial activity against Clostridioides difficile clinical isolate China; assay type: functional
[31] = test system: Bifidobacterium breve; assay: Antibacterial activity against Bifidobacterium ATCC 15698; assay type: functional
[32] = test system: Gardnerella vaginalis; assay: Resistance development in Gardnerella vaginalis MMX 5973 assessed as spontaneous resistance frequency using at 4.50 x 10^8 CFU inoculum at 2 ug/ml; assay type: functional; conditions: dose 2 µg/ml; how it was run: as §1
[33] = test system: Clostridioides difficile; assay: Antibacterial activity against rifampicin/fluoroquinolone-resistant Clostridioides difficile CB1942 harboring rpoBQ489K/gyrAD71Y/T82A mutant measured after 3 days; assay type: functional; conditions: CB1942, 72 h, time 3 day
[34] = Drug distribution in Sprague-Dawley rat brain measured at 6 hrs; assay type: ADME, tissue-based; conditions: read-out: Ct; how it was run: as §2
[35] = test system: Helicobacter pylori; assay: Antibacterial activity against metronidazole-resistant Helicobacter pylori CB1573 harboring rdxAR16S mutant measured after 5 days by agar dilution method; assay type: functional; conditions: CB1573, 120 h, time 5 day; how it was run: as §3
[36] = test system: Clostridioides difficile; assay: Antibacterial activity against Clostridioides difficile BAA 1382; assay type: functional
[37] = Drug distribution in Sprague-Dawley rat large intestine content measured at 12 hrs; assay type: ADME, tissue-based; conditions: read-out: Ct; how it was run: as §2
[38] = test system: Fusobacterium nucleatum; assay: Antibacterial activity against Fusobacterium nucleatum ATCC 25586; assay type: functional
[39] = test system: Prevotella bivia; assay: Antibacterial activity against Prevotella bivia ATCC 29303/MMX 5718; assay type: functional
[40] = Drug distribution in Sprague-Dawley rat large intestine tissue measured at 6 hrs; assay type: ADME, tissue-based; conditions: read-out: Ct; how it was run: as §2
[41] = test system: Gardnerella vaginalis; assay: Antibacterial activity against Gardnerella vaginalis ATCC 49145; assay type: functional
[42] = test system: Clostridioides difficile; assay: Antibacterial activity against Clostridioides difficile ATCC 9689; assay type: functional
[43] = Tmax in C57BL/6 mouse at 20 mg/kg, po; assay type: ADME, organism-based; conditions: in vivo
[44] = Drug distribution in Sprague-Dawley rat plasma measured at 6 hrs; assay type: ADME, cell-free; how it was run: as §2

CO[C@H]1/C=C/O[C@@]2(C)Oc3c(C)c(O)c4c(c3C2=O)C2=NC3(CCN(CCn5c([N+](=O)[O-])cnc5C)CC3)NC2=C(NC(=O)/C(C)=C\C=C\[C@H](C)[C@H](O)[C@@H](C)[C@@H](O)[C@@H](C)[C@H](OC(C)=O)[C@@H]1C)C4=O [RIFASUTENIZOL]
Vd [1]: 0.9 L/kg | Activity [2]: <2 10^-9No_unit | MIC [3]: 0.001 µg/mL (≈ 0.00106 µM) | MIC [4]: 0.015 µg/mL (≈ 0.0159 µM) | concentration at 0.5 h [5]: 4190 ng/g | MIC [6]: 0.125 µg/mL (≈ 0.132 µM) | MIC [7]: 2 µg/mL (≈ 2.12 µM) | concentration at 12 h [8]: 35.8 ng/g | concentration at 2 h [9]: 8410 ng/g | MIC [10]: ≤ 0.002 µg/mL | clearance [11]: 20 mL/min/kg | concentration at 0.5 h [12]: 1700 ng/mL | half-life [13]: 46.2 min | Cp [14]: Bld | concentration at 6 h [15]: 3660 ng/g | bioavailability [16]: 20% | concentration at 2 h [17]: 72500 ng/g | Activity [18]: <2 10^-9No_unit | MIC [19]: ≤ 0.004 µg/mL | MIC90 [19]: 0.06 µg/mL (≈ 0.0636 µM) | MIC [20]: ≤ 0.002 µg/mL | AUC [21]: 15400 ng·h/mL | bioavailability [22]: 65% | Activity [23]: Active | Activity [24]: <2 10^-9No_unit | Activity [25]: <8 10^-9No_unit | half-life [26]: 30.6 min | half-life [27]: 56.4 min | Activity [28]: 2.89 log10CFU | MIC [29]: ≤ 0.002 µg/mL | MIC [30]: ≤ 0.06 µg/mL | MIC90 [30]: 1 µg/mL (≈ 1.06 µM) | MIC [31]: 0.015 µg/mL (≈ 0.0159 µM) | Activity [32]: <2 10^-9No_unit | MIC [33]: 0.06 µg/mL (≈ 0.0636 µM) | concentration at 6 h [34]: 156 ng/g | MIC [35]: ≤ 0.002 µg/mL | MIC [36]: 0.00025 µg/mL (≈ 0.000265 µM) | concentration at 12 h [37]: 2980 ng/g | MIC [38]: 0.001 µg/mL (≈ 0.00106 µM) | MIC [39]: 0.015 µg/mL (≈ 0.0159 µM) | concentration at 6 h [40]: 3660 ng/g | MIC [41]: 0.004 µg/mL (≈ 0.00424 µM) | MIC [42]: 0.0002 µg/mL (≈ 0.000212 µM) | Tmax [43]: 30 min | concentration at 6 h [44]: 1440 ng/mL
